Reference: article PMC4317570 (Cell metabolism, 2015)

Assays:
RORγ LBD [1] = assay: Fluorescein-NCOA2 coactivator peptide recruitment, fluorescence polarization; format: biochemical; conditions: fluoresceinated NCOA2 peptide, holo vs apo receptor
RORγ LBD [2] = assay: CD thermal denaturation of RORγ LBD, apo vs holo; format: binding; conditions: holo vs apo receptor
RORγ [3] = target: T1, RORγ (Mus musculus, UniProt P51450); assay: RORγ reporter assay in mammalian cells; format: cell-based; conditions: mammalian cells (HEK293T)
T1 sequence (P51450 267-516 limits assumed): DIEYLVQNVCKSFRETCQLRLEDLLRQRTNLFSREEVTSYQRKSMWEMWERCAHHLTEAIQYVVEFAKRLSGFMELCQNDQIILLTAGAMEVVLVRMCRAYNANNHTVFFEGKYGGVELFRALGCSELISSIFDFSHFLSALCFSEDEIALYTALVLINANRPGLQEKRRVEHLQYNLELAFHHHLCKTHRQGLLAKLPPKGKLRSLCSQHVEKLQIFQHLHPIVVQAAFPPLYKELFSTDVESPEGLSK
How it was run: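 HEK293T cells are co-transfected with a RORγ-gal4 fusion plus a GAL4 UAS firefly luciferase reporter (luc2p) and exposed to test compound. Luciferase activity is the read-out. Data are averages of technical triplicates ± standard deviation, representative of n=6 experiments. Statistics use two-tailed unpaired Student's t-test on aggregated experiments.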

[4] = system: Sc4mol-/- naïve CD4+ T cells; assay: Th17 cell polarization of RORγt-cre Sc4mol-/- naïve CD4+ T cells; format: cell-based, mouse
RORγ [5] = target: RORγ (Mus musculus, UniProt P51450); assay: RORγ-gal4/UAS luciferase reporter in insect cells grown in sterol-free CDM; format: cell-based
How it was run: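 Drosophila Kc167 cells are kept in continuous culture in lipid-free chemically defined medium: 40% Grace's medium, 10% Murashige–Skoog micronutrients, 1% NEAS, 1 mM pyruvate, 2% ITS-A and 1% Pluronic F-68. Cells are transiently transfected with RORγ-gal4 plus a UAS luc2p firefly luciferase reporter (minimal hsp70 promoter), then treated with test compound. EC50 is derived from reporter activity. Each compound is tested at least twice in technical triplicates ± standard deviation.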

[6] = system: RORγ reporter activity in U937ROR cells; format: cell-based; conditions: media supplemented with exogenous cholesterol
RORγ LBD [7] = assay: Competition binding with fluorescein-labeled 25-hydroxycholesterol; conditions: recombinant RORγ
[8] = system: RORγ reporter activity in SXLT cells; assay: Full length RORγ reporter; format: cell-based; conditions: media supplemented with compound, Fdft1-/- SXLT cells
How it was run: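 Fdft1−/− SXLT cells are transfected with a full-length RORγ construct driving a firefly luciferase reporter from an endogenous Il-23r enhancer element. Test compound is added to the medium, and luciferase activity is read. Data are technical triplicates ± standard deviation, representative of n=4 experiments. Comparison is by two-tailed unpaired Student's t-test on aggregated experiments.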

CC(C)CCC[C@@H](C)[C@H]1CC[C@H]2C3=CCC4[C@H](C(=O)O)[C@@H](O)CC[C@]4(C)[C@H]3CC[C@]12C (stereo partly drawn) [4ACD7, 4α-carboxy-cholest-7-en-3β-ol]
Co-activator peptide recruitment to RORγ (RORγ LBD [1]): promote the recruitment
Thermal stability of the RORγ LBD (RORγ LBD [2]): increase stability

CC(C)=CCC[C@@H](C)[C@H]1CC[C@H]2C3=C(CC[C@]12C)[C@@]1(C)CCC(O)[C@@](C)(C(=O)O)C1CC3 (stereo partly drawn) [4ACD8, 4α–carboxy, 4β-methyl-cholesta-8,24-dien-3-ol]
RORγ reporter activity in mammalian cells (RORγ [3]): specific agonist activity
Th17 cell differentiation in Sc4mol-/- naïve CD4+ T cells ([4]; 1 μM added to media): rescues Th17 cell differentiation
Co-activator peptide recruitment to RORγ (RORγ LBD [1]): promoted co-activator peptide recruitment
Thermal stability of the RORγ LBD (RORγ LBD [2]): increased the thermal stability

CC(C)=CCC[C@@H](C)[C@H]1CC[C@@]2(C)C3=CCC4[C@](C)(C=O)C(O)CC[C@]4(C)[C@H]3CC[C@]12C (stereo partly drawn) [4α–formyl,4β,14α-dimethyl-cholesta-7,24-dien-3-ol]
EC50 (RORγ [5]): 150 to 500 nM
RORγ reporter activity in mammalian cells (RORγ [3]): no activity

CC(C)=CCCC(C)C1CCC2(C)C3=CCC4C(C)(CO)C(O)CCC4(C)C3CCC12C (stereo not drawn) [4α–hydroxymethyl,4β,14α-dimethyl-cholesta-7,24-dien-3-ol]
RORγ reporter activity in mammalian cells (RORγ [3]): no activity

CC(C)=CCC[C@@H](C)[C@H]1CC=C2C3=C(CC[C@@]21C)[C@@]1(C)CCC(O)C(C)(C)C1CC3 (stereo partly drawn) [FF-MAS, 4α,4β-dimethyl-cholesta-8,14,24-trien-3-ol, reference compound]
RORγ reporter activity in mammalian cells (RORγ [3]): weak agonist

C=CCN(C)CCCCCCOc1ccc(C(=O)c2ccc(Br)cc2)c(F)c1.O=C(O)/C=C/C(=O)O [Ro 48-8071 fumarate]
RORγ reporter activity in U937ROR cells [6]: inhibited in a dose dependent fashion

CC(C)=CCC[C@@H](C)[C@H]1CC[C@H]2C3=C(CC[C@]12C)[C@@]1(C)CCC(O)C(C)(C)C1CC3 (stereo partly drawn) [T-MAS, 4α,4β-dimethyl-cholesta-8,24-dien-3-ol]
Binding to RORγ (RORγ LBD [7]): bind very weakly if at all

CC(C)CCC[C@@H](C)[C@H]1CC[C@H]2[C@@H]3CC=C4C[C@@H](O)CC[C@]4(C)[C@H]3CC[C@]12C [cholesterol, reference compound]
Th17 polarization defect of Sc4mol-/- T cells ([4]; supplementation of media): could not be alleviated

CC(C)=CCC[C@@H](C)[C@H]1CC[C@@]2(C)C3=C(CC[C@]12C)[C@@]1(C)CC[C@H](O)C(C)(C)[C@@H]1CC3 [lanosterol, 14α,4α,4β-trimethyl-cholesta-8,24-dien-3-ol]
RORγ reporter activity in insect cells (RORγ [5]; higher concentrations): significant RORγ reporter activity
RORγ reporter activity in insect cells (RORγ [5]; physiological concentrations (1 μM)): little to no activity

CC[C@H](C)C(=O)O[C@H]1C[C@@H](C)C=C2C=C[C@H](C)[C@H](CC[C@@H]3C[C@@H](O)CC(=O)O3)[C@H]21 [lovastatin]
RORγ reporter activity in U937ROR cells [6]: inhibited in a dose dependent fashion

CC(C)=CCC/C(C)=C/CC/C(C)=C/CC/C=C(\C)CC/C=C(\C)CCC=C(C)C [squalene]
Rescue of full length RORγ reporter activity in SXLT cells [8]: partially rescue
